# How the values were obtained:
# [1] = target: T1, Tyrosine-protein kinase JAK3 (Homo sapiens, UniProt P52333); test: Inhibition of human JAK3 assessed as reduction in phosphorylation of Biotin-Lyn-Substrate-2 after 1 hr in presence of ATP by ELISA
# T1 sequence (P52333 whole entry): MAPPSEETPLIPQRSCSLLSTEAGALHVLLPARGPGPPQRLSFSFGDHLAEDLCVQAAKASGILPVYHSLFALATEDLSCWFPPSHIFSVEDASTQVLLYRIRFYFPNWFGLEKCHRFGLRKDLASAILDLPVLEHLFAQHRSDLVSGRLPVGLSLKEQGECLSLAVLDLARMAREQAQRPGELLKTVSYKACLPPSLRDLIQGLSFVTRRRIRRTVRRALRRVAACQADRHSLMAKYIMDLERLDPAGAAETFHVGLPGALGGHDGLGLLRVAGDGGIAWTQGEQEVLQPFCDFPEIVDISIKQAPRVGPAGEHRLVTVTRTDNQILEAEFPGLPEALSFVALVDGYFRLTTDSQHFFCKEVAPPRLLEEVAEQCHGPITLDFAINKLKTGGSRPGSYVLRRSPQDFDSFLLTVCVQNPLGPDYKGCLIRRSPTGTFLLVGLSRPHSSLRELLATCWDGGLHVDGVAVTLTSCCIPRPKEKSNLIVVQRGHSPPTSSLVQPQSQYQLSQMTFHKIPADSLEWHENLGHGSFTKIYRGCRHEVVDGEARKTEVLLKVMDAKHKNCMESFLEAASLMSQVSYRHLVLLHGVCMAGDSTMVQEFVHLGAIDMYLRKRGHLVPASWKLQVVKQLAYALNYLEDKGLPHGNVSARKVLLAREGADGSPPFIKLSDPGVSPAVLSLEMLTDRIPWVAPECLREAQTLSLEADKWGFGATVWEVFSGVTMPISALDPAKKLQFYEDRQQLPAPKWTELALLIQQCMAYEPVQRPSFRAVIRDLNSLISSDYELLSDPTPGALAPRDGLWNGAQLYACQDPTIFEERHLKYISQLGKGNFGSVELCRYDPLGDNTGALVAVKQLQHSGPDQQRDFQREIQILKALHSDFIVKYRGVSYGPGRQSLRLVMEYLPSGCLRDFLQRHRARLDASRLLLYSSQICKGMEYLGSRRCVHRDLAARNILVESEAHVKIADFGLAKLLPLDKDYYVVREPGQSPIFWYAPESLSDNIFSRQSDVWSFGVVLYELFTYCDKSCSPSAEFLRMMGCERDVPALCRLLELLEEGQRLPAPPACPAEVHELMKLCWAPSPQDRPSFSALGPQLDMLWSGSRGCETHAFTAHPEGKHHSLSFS
# [2] = target: Tyrosine-protein kinase JAK2 (Homo sapiens, UniProt O60674); test: Inhibition of human JAK2 assessed as reduction in phosphorylation of Biotin-Lyn-Substrate-2 after 1 hr in presence of ATP by ELISA
# [3] = target: Tyrosine-protein kinase JAK1 (Homo sapiens, UniProt P23458); test: Inhibition of human JAK1 assessed as reduction in phosphorylation of Biotin-Lyn-Substrate-2 after 1 hr in presence of ATP by ELISA
# [4] = target: Voltage-gated inwardly rectifying potassium channel KCNH2 (Homo sapiens, UniProt Q12809); test: Inhibition of human ERG expressed in CHO-K1 cells after 10 mins by Rb efflux assay; assay type: cell-based
# Rattus norvegicus [5] = test: Immunomodulatory activity in ACI-to-Lewis rat heterotopic cardiac transplant model assessed as cardiac allograft survival at 10 mg/kg, po coadministered with tacrolimus at 0.02 mg/kg, im dosed from day of transplantation once daily for 14 consecutive days; assay type: functional
# How it was run: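 ACI rat hearts transplanted heterotopically into Lewis recipients. Oral drug given once daily for 14 consecutive days starting on the day of operation. In the combination arm, tacrolimus was given intramuscularly once daily. Cardiac allograft survival was checked by daily palpation for 28 days and expressed as median survival time (MST).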
# [6] = target: T2, CDK2/Cyclin A2 (Homo sapiens) (UniProt P24941+P20248); test: Inhibition of CDK2/CycA (unknown origin) at 1 uM; assay type: protein-complex assay
# [7] = target: Mitogen-activated protein kinase kinase kinase 9 (Homo sapiens) (UniProt P80192); test: Inhibition of MLK1 (unknown origin) at 1 uM
# [8] = target: High affinity nerve growth factor receptor (Homo sapiens) (UniProt P04629); test: Inhibition of TRKA (unknown origin) at 1 uM
# [9] = target: Tyrosine-protein kinase ABL1 (Homo sapiens) (UniProt P00519); test: Inhibition of ABL (unknown origin) at 1 uM
# [10] = target: Tyrosine-protein kinase BTK (Homo sapiens) (UniProt Q06187); test: Inhibition of BTK (unknown origin) at 1 uM
# [11] = target: Serine/threonine-protein kinase Chk1 (Homo sapiens) (UniProt O14757); test: Inhibition of CHK1 (unknown origin) at 1 uM
# [12] = target: Aurora kinase C (Homo sapiens) (UniProt Q9UQB9); test: Inhibition of AurC (unknown origin) at 1 uM
# [13] = target: Casein kinase I isoform delta (Homo sapiens) (UniProt P48730); test: Inhibition of CK1delta (unknown origin) at 1 uM
# [14] = target: Epidermal growth factor receptor (Homo sapiens) (UniProt P00533); test: Inhibition of EGFR (unknown origin) at 1 uM
# [15] = target: Focal adhesion kinase 1 (Homo sapiens) (UniProt Q05397); test: Inhibition of FAK (unknown origin) at 1 uM
# [16] = target: Receptor tyrosine-protein kinase erbB-2 (Homo sapiens) (UniProt P04626); test: Inhibition of HER2 (unknown origin) at 1 uM
# [17] = target: Ephrin type-A receptor 2 (Homo sapiens) (UniProt P29317); test: Inhibition of EPHA2 (unknown origin) at 1 uM
# [18] = target: RAC-alpha serine/threonine-protein kinase (Homo sapiens) (UniProt P31749); test: Inhibition of AKT1 (unknown origin) at 1 uM
# [19] = target: Angiopoietin-1 receptor (Homo sapiens) (UniProt Q02763); test: Inhibition of TIE2 (unknown origin) at 1 uM
# [20] = target: Bone morphogenetic protein receptor type-1A (Homo sapiens) (UniProt P36894); test: Inhibition of BMPR1A (unknown origin) at 1 uM
# [21] = target: Tyrosine-protein kinase ZAP-70 (Homo sapiens) (UniProt P43403); test: Inhibition of ZAP70 (unknown origin) at 1 uM
# [22] = target: Calcium/calmodulin-dependent protein kinase type II subunit alpha (Homo sapiens) (UniProt Q9UQM7); test: Inhibition of CaMK2alpha (unknown origin) at 1 uM
# [23] = target: T2, CDK2/Cyclin A2 (Homo sapiens); test: Inhibition of CDK2/CycA (unknown origin) at 0.1 uM; assay type: protein-complex assay
# [24] = target: Mitogen-activated protein kinase kinase kinase 9 (Homo sapiens) (UniProt P80192); test: Inhibition of MLK1 (unknown origin) at 0.1 uM
# [25] = target: High affinity nerve growth factor receptor (Homo sapiens) (UniProt P04629); test: Inhibition of TRKA (unknown origin) at 0.1 uM
# [26] = target: T2, CDK2/Cyclin A2 (Homo sapiens); test: Inhibition of CDK2/CycA (unknown origin) at 0.01 uM; assay type: protein-complex assay
# [27] = target: Mitogen-activated protein kinase kinase kinase 9 (Homo sapiens) (UniProt P80192); test: Inhibition of MLK1 (unknown origin) at 0.01 uM
# [28] = target: High affinity nerve growth factor receptor (Homo sapiens) (UniProt P04629); test: Inhibition of TRKA (unknown origin) at 0.01 uM
# [29] = Intrinsic clearance in rat liver microsomes in presence of NADPH; assay type: ADME, Microsome; conditions: read-out: CLH
# How it was run: (§1)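 Incubation with rat or human liver microsomes plus NADPH-generating system; intrinsic clearance expressed as mL/min/kg (n=2).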
# [30] = Intrinsic clearance in human liver microsomes in presence of NADPH; assay type: ADME, Microsome; conditions: read-out: CLH; how it was run: as §1
# [31] = Effective permeability of the compound at pH 6.5 by PAMPA; assay type: ADME; conditions: read-out: Peff
# How it was run: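 Parallel artificial membrane permeability assay, donor buffer pH 6.5; effective permeability reported in cm/sec (n=3).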
# [32] = AUC (0 to 24 hrs) in rat at 1 mg/kg, iv; assay type: ADME, organism-based; set-up: dose 1 mg/kg, time < 24 hr, route intravenous; conditions: in vivo
# [33] = Half life in rat at 1 mg/kg, iv; assay type: ADME, organism-based; conditions: in vivo
# [34] = Volume of distribution at steady state in rat at 1 mg/kg, iv; assay type: ADME, organism-based; conditions: in vivo, read-out: Vdss
# [35] = Total clearance in rat at 1 mg/kg, iv; assay type: ADME, organism-based; conditions: in vivo
# [36] = Cmax in rat at 1 mg/kg, po; assay type: ADME, organism-based; set-up: dose 1 mg/kg, route oral; conditions: in vivo
# [37] = Tmax in rat at 1 mg/kg, po; assay type: ADME, organism-based; conditions: in vivo
# [38] = AUC (0 to 24 hrs) in rat at 1 mg/kg, po; assay type: ADME, organism-based; set-up: dose 1 mg/kg, time < 24 hr, route oral; conditions: in vivo
# [39] = Oral bioavailability in rat at 1 mg/kg; assay type: ADME, organism-based; conditions: in vivo
# [40] = target: Tyrosine-protein kinase JAK3 (Homo sapiens) (UniProt P52333); test: Inhibition of human JAK3 assessed as phosphorylation of Biotin-Lyn-Substrate-2 at 1 uM after 1 hr in presence of ATP by ELISA
# Rattus norvegicus [41] = test: Immunomodulatory activity in ACI-to-Lewis rat heterotopic cardiac transplant model assessed as mean survival time at 0.02 mg/kg, im dosed from day of transplantation once daily for 14 consecutive days measured for 28 days; assay type: functional
# Tyrosine-protein kinase JAK1, sequence (P23458 whole entry): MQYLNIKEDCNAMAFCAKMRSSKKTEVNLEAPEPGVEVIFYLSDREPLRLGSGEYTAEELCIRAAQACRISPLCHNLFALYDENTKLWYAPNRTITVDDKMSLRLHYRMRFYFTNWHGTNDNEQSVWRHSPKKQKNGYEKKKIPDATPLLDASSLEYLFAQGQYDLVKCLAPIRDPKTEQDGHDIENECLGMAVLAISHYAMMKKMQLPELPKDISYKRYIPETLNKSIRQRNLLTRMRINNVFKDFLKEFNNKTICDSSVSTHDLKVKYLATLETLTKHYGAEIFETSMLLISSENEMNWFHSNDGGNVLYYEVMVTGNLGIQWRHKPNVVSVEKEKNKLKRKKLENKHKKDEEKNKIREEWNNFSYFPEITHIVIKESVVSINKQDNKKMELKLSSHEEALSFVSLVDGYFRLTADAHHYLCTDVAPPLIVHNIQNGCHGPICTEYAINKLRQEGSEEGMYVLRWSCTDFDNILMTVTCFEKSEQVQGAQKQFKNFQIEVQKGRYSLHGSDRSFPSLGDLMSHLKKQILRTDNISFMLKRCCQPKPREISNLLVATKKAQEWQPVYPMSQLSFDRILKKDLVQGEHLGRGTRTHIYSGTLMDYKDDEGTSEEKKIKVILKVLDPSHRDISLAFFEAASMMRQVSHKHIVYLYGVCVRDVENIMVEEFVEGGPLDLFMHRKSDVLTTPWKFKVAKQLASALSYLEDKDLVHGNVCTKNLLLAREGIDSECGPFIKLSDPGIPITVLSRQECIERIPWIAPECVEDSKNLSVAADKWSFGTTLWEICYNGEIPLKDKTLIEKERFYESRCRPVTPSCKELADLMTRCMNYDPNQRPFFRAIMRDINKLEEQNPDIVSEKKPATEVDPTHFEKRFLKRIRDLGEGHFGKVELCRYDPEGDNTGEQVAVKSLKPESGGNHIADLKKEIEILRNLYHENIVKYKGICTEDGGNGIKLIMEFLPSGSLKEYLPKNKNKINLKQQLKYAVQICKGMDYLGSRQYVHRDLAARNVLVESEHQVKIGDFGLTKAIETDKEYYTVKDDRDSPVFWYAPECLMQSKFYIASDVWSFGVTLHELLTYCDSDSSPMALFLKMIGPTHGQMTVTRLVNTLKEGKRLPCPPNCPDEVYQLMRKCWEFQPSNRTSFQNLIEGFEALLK
# High affinity nerve growth factor receptor (Homo sapiens), sequence (P04629 33-796 limits assumed): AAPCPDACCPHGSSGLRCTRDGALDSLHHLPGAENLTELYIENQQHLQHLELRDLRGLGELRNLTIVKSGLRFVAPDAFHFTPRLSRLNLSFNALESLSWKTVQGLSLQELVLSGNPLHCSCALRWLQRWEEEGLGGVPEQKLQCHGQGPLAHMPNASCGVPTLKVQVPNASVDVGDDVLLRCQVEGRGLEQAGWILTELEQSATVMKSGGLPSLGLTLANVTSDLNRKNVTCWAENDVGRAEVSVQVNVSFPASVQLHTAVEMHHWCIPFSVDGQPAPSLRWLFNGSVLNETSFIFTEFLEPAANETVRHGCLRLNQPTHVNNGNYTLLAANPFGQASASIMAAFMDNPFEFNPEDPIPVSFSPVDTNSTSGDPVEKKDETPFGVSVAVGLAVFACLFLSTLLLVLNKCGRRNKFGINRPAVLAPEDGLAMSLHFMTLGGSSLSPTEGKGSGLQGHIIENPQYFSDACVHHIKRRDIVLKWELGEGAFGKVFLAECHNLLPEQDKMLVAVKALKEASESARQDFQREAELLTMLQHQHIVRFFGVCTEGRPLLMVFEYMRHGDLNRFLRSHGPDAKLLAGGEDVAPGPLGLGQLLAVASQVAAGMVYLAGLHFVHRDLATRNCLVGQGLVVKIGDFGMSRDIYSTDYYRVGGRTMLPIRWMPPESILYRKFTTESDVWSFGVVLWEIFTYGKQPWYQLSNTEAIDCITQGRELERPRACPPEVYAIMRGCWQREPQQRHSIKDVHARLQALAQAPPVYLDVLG
# Tyrosine-protein kinase JAK2, sequence (O60674 whole entry): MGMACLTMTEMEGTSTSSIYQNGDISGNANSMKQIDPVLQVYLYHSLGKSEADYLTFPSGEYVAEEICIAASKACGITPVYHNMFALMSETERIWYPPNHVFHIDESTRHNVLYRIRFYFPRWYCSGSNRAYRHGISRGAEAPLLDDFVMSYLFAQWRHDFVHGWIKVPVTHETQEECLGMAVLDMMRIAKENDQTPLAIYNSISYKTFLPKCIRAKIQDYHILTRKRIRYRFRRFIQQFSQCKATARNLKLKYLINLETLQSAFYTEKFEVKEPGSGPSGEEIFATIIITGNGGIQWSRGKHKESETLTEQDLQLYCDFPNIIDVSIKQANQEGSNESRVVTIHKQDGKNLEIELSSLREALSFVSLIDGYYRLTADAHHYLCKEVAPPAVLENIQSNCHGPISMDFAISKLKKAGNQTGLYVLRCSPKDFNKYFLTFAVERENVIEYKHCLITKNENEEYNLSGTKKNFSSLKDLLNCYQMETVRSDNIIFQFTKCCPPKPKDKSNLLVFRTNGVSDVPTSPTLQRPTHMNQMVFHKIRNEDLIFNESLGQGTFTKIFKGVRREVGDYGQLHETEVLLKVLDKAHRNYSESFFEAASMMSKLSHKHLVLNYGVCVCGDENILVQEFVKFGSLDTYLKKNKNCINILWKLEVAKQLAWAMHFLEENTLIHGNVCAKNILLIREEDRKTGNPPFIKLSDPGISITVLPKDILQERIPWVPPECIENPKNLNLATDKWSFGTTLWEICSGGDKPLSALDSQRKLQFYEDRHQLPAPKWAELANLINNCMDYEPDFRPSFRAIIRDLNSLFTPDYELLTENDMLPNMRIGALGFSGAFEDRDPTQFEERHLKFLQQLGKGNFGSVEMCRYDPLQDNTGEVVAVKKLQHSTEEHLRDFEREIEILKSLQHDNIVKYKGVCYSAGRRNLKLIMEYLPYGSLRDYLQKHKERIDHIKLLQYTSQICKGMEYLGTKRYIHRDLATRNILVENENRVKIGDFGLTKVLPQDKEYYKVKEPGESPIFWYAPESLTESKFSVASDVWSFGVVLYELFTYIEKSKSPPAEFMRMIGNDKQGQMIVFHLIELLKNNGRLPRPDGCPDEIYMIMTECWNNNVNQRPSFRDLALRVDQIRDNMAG
# Voltage-gated inwardly rectifying potassium channel KCNH2, sequence (Q12809 whole entry): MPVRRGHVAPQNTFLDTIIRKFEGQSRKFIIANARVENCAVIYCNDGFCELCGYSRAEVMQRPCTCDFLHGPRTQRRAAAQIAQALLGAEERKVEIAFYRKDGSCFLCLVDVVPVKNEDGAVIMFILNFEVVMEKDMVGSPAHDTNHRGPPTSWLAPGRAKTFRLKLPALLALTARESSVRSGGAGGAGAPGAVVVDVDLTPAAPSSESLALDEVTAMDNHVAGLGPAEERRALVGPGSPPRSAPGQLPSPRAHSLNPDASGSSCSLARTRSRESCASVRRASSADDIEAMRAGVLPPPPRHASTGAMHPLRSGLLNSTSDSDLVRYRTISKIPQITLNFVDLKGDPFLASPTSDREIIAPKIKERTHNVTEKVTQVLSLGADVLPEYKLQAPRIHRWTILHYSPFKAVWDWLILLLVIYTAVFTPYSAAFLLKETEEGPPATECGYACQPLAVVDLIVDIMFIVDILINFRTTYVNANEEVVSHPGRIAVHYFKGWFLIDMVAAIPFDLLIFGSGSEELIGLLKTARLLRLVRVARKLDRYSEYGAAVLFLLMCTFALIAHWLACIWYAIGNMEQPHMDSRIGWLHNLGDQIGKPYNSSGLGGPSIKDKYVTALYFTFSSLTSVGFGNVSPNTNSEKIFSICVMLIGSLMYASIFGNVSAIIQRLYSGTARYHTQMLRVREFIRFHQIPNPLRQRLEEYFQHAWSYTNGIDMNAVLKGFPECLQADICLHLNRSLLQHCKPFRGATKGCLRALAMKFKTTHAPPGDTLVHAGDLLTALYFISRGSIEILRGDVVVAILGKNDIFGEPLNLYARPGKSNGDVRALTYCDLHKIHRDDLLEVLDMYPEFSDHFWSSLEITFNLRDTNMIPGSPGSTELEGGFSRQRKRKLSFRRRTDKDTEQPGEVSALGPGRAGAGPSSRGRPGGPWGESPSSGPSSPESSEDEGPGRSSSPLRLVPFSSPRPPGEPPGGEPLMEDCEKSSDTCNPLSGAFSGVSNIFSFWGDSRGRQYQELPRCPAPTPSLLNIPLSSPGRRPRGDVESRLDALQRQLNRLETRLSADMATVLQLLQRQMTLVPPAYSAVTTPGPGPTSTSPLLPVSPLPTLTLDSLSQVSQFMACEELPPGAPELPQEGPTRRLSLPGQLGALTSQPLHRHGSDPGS
# Casein kinase I isoform delta (Homo sapiens), sequence (P48730 whole entry, looked up, canonical isoform): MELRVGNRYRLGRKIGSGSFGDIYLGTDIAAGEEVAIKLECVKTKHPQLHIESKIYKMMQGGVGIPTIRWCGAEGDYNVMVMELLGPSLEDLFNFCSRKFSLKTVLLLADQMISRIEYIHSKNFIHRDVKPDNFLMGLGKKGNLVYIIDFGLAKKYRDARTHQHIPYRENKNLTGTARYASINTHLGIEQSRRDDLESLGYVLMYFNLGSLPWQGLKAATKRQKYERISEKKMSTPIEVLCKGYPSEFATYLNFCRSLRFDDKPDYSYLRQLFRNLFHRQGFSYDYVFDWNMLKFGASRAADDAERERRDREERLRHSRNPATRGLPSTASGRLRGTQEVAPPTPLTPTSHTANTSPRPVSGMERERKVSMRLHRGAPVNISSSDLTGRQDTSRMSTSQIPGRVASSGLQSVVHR
# Aurora kinase C (Homo sapiens), sequence (Q9UQB9 whole entry, canonical isoform): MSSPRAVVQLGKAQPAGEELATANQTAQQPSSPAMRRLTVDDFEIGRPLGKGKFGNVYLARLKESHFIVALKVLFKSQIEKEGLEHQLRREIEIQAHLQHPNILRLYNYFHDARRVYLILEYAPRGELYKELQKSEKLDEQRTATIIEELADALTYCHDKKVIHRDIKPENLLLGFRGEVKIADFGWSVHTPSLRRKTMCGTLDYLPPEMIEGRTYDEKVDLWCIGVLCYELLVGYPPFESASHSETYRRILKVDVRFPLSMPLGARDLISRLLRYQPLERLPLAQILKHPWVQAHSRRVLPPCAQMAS
smiles,measurement,setting,value
N#Cc1ccc(N2CCC(Nc3cc(Nc4ccccc4)ncc3C(N)=O)CC2)nc1,IC50,[1],18 nM
same,IC50,[2],190 nM
Cc1nc2ccc(Nc3cc(NC4CCN(c5ccc(C#N)cn5)CC4)c(C(N)=O)cn3)cc2o1,IC50,[1],25 nM
same,IC50,[2],130 nM
C[C@@H]1CCCC[C@@H]1Nc1cc(Nc2ccccc2)ncc1C(N)=O,IC50,[1],37 nM
N#Cc1ccc(N2CCC(Nc3cc(Nc4cnccn4)ncc3C(N)=O)CC2)nc1,IC50,[1],0.72 nM
same,IC50,[3],2.5 nM
same,IC50,[2],4.1 nM
same,IC50,[4],7700 nM
Cc1cnc(Nc2cc(NC3CCN(c4ccc(C#N)cn4)CC3)c(C(N)=O)cn2)cn1,IC50,[1],1.1 nM
same,IC50,[3],6.7 nM
same,IC50,[2],5.3 nM
same,IC50,[4],4800 nM
N#Cc1ccc(N2CCC(Nc3cc(Nc4ccncn4)ncc3C(N)=O)CC2)nc1,IC50,[1],0.61 nM
same,IC50,[3],3.5 nM
same,IC50,[2],5.5 nM
same,IC50,[4],17000 nM
Cc1nccc(Nc2cc(NC3CCN(c4ccc(C#N)cn4)CC3)c(C(N)=O)cn2)n1,IC50,[3],5.4 nM
same,IC50,[2],3.2 nM
same,IC50,[4],8100 nM
Cc1nccc(Nc2cc(NC3CCN(c4ccc(C#N)cc4)CC3)c(C(N)=O)cn2)n1,MST,Rattus norvegicus [5],22.5 days
same,IC50,[3],4.2 nM
same,IC50,[2],3.5 nM
same,IC50,[4],> 100000 nM
same,inhibition,[6],96%
same,inhibition,[7],96%
same,inhibition,[8],94%
same,inhibition,[9],54%
same,inhibition,[10],49%
same,inhibition,[11],33%
same,inhibition,[12],28%
same,inhibition,[13],25%
same,inhibition,[14],19%
same,inhibition,[15],18%
same,inhibition,[16],14%
same,inhibition,[17],11%
same,inhibition,[18],10%
same,inhibition,[19],8%
same,inhibition,[20],3%
same,inhibition,[21],-2%
same,inhibition,[22],-1%
same,inhibition,[23],76%
same,inhibition,[24],84%
same,inhibition,[25],49%
same,inhibition,[26],27%
same,inhibition,[27],26%
same,inhibition,[28],8%
same,CLint scaled,[29],146 mL/min/kg
same,CLint scaled,[30],109 mL/min/kg
same,Papp,[31],> 30 ×10⁻⁶ cm/s
same,AUC(0-t) at 24 h,[32],1180 ng·h/mL
same,half-life,[33],3.4 h
same,Vd,[34],3.5 L/kg
same,clearance,[35],14.3 mL/min/kg
same,Cmax,[36],52.9 ng/mL
same,Tmax,[37],0.4 h
same,AUC(0-t) at 24 h,[38],278 ng·h/mL
same,bioavailability,[39],23.6%
Cc1nc2cc(Nc3cc(NC4CCN(c5ccc(C#N)cn5)CC4)c(C(N)=O)cn3)ccc2o1,IC50,[1],22 nM
same,IC50,[2],400 nM
NC(=O)c1cnc(N)cc1NCc1ccccc1,IC50,[1],> 1000 nM
same,inhibition,[40],41%
CN(c1ccccc1)c1cc(NCc2ccccc2)c(C(N)=O)cn1,IC50,[1],> 1000 nM
same,inhibition,[40],40%
Cc1nccc(Nc2cc(N[C@@H]3CCN(c4ccc(C#N)cn4)C[C@@H]3F)c(C(N)=O)cn2)n1,IC50,[3],0.24 nM
same,IC50,[4],> 100000 nM
C=CC[C@@H]1/C=C(\C)C[C@H](C)C[C@H](OC)[C@H]2O[C@@](O)(C(=O)C(=O)N3CCCC[C@H]3C(=O)O[C@H](/C(C)=C/[C@@H]3CC[C@@H](O)[C@H](OC)C3)[C@H](C)[C@@H](O)CC1=O)[C@H](C)C[C@@H]2OC [TACROLIMUS ANHYDROUS],MST,Rattus norvegicus [41],6.5 days
N#Cc1ccc(N2CCC(Nc3cc(Nc4ccccn4)ncc3C(N)=O)CC2)nc1,IC50,[1],0.46 nM
same,IC50,[3],2.9 nM
same,IC50,[4],360 nM
Cc1cncc(Nc2cc(NC3CCN(c4ccc(C#N)cn4)CC3)c(C(N)=O)cn2)n1,IC50,[1],1 nM
same,IC50,[3],1.9 nM
same,IC50,[2],4 nM
same,IC50,[4],5400 nM
